# In ChEMBL document CHEMBL1150418, “Discovery of potent furan piperazine sodium channel blockers for treatment of neuropathic pain” (Bioorg Med Chem, 2008):
# Molecular target: Sodium channel protein type 10 subunit alpha (Rattus norvegicus) (UniProt Q62968)
# Assay: Blockade of Nav1.8 channel in rat dorsal root ganglion neurons assessed as inhibition of TTX-R current at 10 uM by whole cell patch clamp technique
# Format: tissue-based
# Details: not given
# How it was run: (§1)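 Whole-cell voltage clamp of TTX-resistant currents in dissociated rat DRG neurons. Pipette (mM): CsF 135, NaCl 5, CsCl 10, EGTA 5, HEPES 10, pH 7.2. Bath (mM): NaCl 22, choline Cl 110, CaCl2 1.8, MgCl2 0.8, HEPES 10, glucose 5, pH 7.4. Inactivated-state protocol with pre-pulse at V1/2 (−40 mV). Mean ± SEM of two to six determinations.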
row,inhibition [%],Compound
1,86,CC(C)(C)c1ccc(-c2ccc(C(=O)N3CCNCC3)o2)cc1

# System: Rattus norvegicus
# Assay: Analgesic activity in ip dosed Sprague-Dawley rat assessed as attenuation of mechanical allodynia in chung model of neuropathic pain
# Details: not given
row,Compound,ED50 [µmol/kg]
1,Cc1cccc(C)c1OCC(C)N (stereo not given) [MEXILETINE],102

# Molecular target: T1, Sodium channel protein type 10 subunit alpha (Homo sapiens, UniProt Q9Y5Y9)
# Assay: Inhibition of human recombinant Nav1.8 channel expressed in HEK293 cells at 1 uM by whole cell voltage clamp technique
# Format: cell-based
# Details: not given
# How it was run: (§2)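 HEK293 cells stably expressing recombinant human sodium channels, grown in high-glucose DMEM, 10% FBS, 2 mM sodium pyruvate, G418. Whole-cell voltage clamp; pipettes 0.8–2.5 MΩ; internal (mM) 135 CsF, 10 CsCl, 5 EGTA, 5 NaCl, 10 HEPES, pH 7.3 with CsOH. Holding pre-pulse set at midpoint of steady-state inactivation for each subtype.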
# Target sequence in this assay (Q9Y5Y9 whole entry, looked up): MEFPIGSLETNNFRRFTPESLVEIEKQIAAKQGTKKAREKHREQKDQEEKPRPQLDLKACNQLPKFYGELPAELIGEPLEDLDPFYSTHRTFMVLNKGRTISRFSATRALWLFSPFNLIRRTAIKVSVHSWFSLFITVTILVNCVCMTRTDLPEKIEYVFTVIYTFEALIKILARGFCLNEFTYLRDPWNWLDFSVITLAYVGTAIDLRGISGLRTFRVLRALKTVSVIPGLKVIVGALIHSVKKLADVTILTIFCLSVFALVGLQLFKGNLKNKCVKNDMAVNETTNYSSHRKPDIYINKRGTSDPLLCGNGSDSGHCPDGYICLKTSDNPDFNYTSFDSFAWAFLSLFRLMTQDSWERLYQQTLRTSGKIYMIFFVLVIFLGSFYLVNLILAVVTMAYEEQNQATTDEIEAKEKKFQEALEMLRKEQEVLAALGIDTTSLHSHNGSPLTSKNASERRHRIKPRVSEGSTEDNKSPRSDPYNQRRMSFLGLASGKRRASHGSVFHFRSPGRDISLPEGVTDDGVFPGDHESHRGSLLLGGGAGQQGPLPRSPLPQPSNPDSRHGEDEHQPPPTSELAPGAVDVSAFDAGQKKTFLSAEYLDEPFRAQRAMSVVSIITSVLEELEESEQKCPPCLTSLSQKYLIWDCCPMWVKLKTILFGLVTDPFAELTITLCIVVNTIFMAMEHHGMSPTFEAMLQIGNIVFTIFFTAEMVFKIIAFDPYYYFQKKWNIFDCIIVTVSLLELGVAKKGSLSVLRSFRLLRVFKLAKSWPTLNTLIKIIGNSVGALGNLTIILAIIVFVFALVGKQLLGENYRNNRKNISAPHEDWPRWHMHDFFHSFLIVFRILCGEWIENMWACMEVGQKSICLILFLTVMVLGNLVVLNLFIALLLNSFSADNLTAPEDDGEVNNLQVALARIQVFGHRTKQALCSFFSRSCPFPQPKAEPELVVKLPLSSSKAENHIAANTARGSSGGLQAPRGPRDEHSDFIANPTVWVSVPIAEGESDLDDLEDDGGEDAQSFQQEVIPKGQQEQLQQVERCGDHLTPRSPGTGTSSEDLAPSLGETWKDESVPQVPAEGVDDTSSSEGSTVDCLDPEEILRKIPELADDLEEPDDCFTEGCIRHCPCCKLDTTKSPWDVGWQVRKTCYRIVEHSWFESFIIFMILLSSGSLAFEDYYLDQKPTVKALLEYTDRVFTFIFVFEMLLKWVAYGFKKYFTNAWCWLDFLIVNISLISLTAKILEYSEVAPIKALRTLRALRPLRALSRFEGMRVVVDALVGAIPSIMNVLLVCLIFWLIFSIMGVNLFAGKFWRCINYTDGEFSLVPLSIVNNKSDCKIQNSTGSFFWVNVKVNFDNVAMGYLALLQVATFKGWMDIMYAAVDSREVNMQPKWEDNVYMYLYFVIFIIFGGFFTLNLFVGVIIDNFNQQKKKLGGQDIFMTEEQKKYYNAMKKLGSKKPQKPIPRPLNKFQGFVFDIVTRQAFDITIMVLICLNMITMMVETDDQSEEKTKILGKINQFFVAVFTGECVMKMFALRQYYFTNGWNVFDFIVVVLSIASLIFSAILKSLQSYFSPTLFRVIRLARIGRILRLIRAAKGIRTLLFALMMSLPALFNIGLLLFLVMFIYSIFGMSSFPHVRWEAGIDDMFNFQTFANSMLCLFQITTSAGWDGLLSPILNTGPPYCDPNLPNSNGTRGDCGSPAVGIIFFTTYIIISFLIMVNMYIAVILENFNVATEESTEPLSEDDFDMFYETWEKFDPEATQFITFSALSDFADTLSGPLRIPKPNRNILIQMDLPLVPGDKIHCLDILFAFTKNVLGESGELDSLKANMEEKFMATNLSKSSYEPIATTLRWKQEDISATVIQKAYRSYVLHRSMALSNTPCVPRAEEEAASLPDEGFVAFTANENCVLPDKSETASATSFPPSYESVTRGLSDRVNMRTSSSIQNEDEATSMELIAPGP
row,inhibition [%],Compound
1,85,CC(C)(C)c1ccc(-c2ccc(C(=O)N3CCNCC3)o2)cc1

# Molecular target: T1, Sodium channel protein type 10 subunit alpha
# Assay: Inhibition of human recombinant Nav1.8 channel expressed in HEK293 cells by whole cell voltage clamp technique
# Format: cell-based
# Details: not given
# How it was run: as §2
# Target sequence in this assay (Q9Y5Y9 whole entry): as the sequence (Q9Y5Y9 whole entry, looked up) above
row,IC50 [µM],Compound
1,56,Cc1cccc(C)c1OCC(C)N (stereo not given) [MEXILETINE]

# System: not listed separately
# Assay: Ratio of drug level in brain to plasma in Sprague-Dawley rat
# Format: ADME
# Details: Sprague-Dawley, brain and plasma
row,Kp,Compound
1,1.4,Cc1cccc(C)c1OCC(C)N (stereo not given) [MEXILETINE]

# Molecular target: Sodium channel protein type 2 subunit alpha (Homo sapiens, UniProt Q99250)
# Sequence (Q99250 whole entry): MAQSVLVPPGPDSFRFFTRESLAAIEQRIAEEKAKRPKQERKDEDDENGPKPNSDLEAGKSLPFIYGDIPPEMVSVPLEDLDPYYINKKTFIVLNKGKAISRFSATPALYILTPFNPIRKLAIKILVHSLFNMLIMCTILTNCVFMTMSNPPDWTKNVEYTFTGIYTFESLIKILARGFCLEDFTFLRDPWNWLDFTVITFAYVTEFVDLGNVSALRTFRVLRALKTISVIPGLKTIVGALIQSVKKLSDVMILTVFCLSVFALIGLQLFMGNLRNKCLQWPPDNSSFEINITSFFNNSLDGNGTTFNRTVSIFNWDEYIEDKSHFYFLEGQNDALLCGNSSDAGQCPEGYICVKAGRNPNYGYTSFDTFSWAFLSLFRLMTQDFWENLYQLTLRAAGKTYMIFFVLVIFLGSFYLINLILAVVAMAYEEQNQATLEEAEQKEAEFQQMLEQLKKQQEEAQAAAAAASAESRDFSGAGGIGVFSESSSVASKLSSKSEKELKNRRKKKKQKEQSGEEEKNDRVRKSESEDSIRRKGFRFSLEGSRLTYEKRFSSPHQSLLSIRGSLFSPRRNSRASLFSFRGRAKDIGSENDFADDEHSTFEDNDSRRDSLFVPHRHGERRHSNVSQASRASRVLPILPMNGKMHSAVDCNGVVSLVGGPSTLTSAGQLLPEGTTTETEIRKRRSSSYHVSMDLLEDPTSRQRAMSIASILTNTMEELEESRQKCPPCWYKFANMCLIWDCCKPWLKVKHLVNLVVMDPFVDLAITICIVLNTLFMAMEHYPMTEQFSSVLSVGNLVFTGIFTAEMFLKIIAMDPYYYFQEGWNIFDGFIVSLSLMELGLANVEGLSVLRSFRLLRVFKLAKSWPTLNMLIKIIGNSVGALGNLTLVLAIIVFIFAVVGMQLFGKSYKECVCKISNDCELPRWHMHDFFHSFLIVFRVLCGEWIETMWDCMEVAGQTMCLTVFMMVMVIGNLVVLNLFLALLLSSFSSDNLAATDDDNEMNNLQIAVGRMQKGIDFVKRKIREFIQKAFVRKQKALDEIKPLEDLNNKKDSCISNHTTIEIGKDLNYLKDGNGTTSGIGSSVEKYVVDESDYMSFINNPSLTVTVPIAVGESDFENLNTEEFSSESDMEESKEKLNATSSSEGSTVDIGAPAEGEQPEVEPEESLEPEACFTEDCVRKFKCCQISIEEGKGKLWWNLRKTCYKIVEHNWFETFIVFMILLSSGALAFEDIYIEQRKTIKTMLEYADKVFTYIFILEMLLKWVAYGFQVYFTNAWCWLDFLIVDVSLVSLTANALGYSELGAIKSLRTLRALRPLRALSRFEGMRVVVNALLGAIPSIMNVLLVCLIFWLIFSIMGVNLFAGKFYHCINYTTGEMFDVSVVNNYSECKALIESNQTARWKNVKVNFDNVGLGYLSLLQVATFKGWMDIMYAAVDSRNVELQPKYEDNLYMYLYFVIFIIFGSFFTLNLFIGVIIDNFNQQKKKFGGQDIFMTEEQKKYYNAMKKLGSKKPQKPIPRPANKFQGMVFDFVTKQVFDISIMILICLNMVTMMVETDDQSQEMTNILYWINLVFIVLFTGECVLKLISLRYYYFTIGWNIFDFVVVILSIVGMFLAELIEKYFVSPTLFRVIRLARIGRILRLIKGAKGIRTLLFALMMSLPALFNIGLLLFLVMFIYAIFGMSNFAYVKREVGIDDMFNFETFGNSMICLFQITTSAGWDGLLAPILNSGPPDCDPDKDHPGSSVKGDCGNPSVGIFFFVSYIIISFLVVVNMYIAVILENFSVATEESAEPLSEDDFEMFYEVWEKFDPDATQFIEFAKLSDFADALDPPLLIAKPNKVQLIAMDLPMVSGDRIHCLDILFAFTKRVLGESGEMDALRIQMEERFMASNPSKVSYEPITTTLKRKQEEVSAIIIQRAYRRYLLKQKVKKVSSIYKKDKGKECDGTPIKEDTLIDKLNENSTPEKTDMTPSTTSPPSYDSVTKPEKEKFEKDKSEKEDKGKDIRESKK
# Assay: Inhibition of human recombinant Nav1.2 channel expressed in HEK293 cells by whole cell voltage clamp technique
# Format: cell-based
# Details: not given
# How it was run: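 HEK293 cells stably expressing recombinant human sodium channels, grown in high-glucose DMEM, 10% FBS, 2 mM sodium pyruvate, G418. Holding pre-pulse set at midpoint of steady-state inactivation for each subtype.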
row,IC50 [µM],Compound
1,2.9,Cc1cccc(C)c1OCC(C)N (stereo not given) [MEXILETINE]

# System: Rattus norvegicus
# Assay: Effect on locomotor activity in ip dosed Sprague-Dawley rat
# Details: not given
row,Compound,ED50 [µmol/kg]
1,Cc1cccc(C)c1OCC(C)N (stereo not given) [MEXILETINE],45

# Molecular target: T1, Sodium channel protein type 10 subunit alpha
# Assay: Inhibition of human recombinant Nav1.8 channel expressed in HEK293 cells at 0.1 uM by whole cell voltage clamp technique
# Format: cell-based
# Details: not given
# How it was run: as §2
# Target sequence in this assay (Q9Y5Y9 whole entry, looked up): as the sequence (Q9Y5Y9 whole entry, looked up) above
row,inhibition [%],Compound
1,44,CC(C)(C)c1ccc(-c2ccc(C(=O)N3CCNCC3)o2)cc1

# Molecular target: Sodium channel protein type 10 subunit alpha (Rattus norvegicus, UniProt Q62968)
# Assay: Blockade of Nav1.8 channel in rat dorsal root ganglion neurons assessed as inhibition of TTX-R current by whole cell patch clamp technique
# Format: tissue-based
# Details: not given
# How it was run: as §1
row,IC50 [µM],Compound
1,31,Cc1cccc(C)c1OCC(C)N (stereo not given) [MEXILETINE]

# System: Rattus norvegicus
# Assay: Analgesic activity in ip dosed Sprague-Dawley rat by rotarod test
# Details: not given
row,Compound,ED50 [µmol/kg]
1,Cc1cccc(C)c1OCC(C)N (stereo not given) [MEXILETINE],> 140
